In ChEMBL document CHEMBL1141100, “Design and synthesis of specific probes for human 5-HT4 receptor dimerization studies” (J Med Chem, 2005):

What was measured:
[1] = biological target: T1, 5-hydroxytryptamine receptor 4 (Homo sapiens, UniProt Q13639); assay: Percent cAMP production in C6 glial cells expressing human 5-hydroxytryptamine 4 receptor; assay type: functional, cell-based
In short: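 Confluent C6 cells stably expressing human 5-HT4(e) receptor were serum-starved 4 h, then preincubated 15 min with 5 mM theophylline and 10 μM pargyline. Compounds (seven concentrations, 10^-10 to 10^-5) and/or 5-HT (1 μM) were added for 15 min at 37 °C. Stopped with 20% perchloric acid, neutralized, and cAMP measured by radioimmunoassay.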

[2] = biological target: T1, 5-hydroxytryptamine receptor 4; assay: Binding affinity for 5-HT4 receptor using [3H]GR-113808

T1 sequence (Q13639 whole entry): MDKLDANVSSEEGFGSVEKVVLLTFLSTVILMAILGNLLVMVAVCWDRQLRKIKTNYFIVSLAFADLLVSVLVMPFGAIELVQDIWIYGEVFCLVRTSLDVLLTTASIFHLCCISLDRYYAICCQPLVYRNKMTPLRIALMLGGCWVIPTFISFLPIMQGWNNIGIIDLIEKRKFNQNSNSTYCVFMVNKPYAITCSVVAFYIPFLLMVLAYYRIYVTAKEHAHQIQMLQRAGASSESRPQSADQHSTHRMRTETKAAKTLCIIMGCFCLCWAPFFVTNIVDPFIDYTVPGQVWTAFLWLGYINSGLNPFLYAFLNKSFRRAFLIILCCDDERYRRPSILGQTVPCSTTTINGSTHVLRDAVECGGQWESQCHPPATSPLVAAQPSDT

SMILES | cAMP [1] [%] | Ki [2] [nM]
COc1cc(N)c(Cl)cc1C(=O)OCCN1CCC(CNC(=O)CCCCCCCCCCC(=O)NCC2CCN(CCOC(=O)c3cc(Cl)c(N)cc3OC)CC2)CC1 | 21 | 22
COc1cc(N)c(Cl)cc1C(=O)OCCN1CCC(NC(=O)CCc2ccc3c(c2)oc2cc(CCC(=O)NC4CCN(CCOC(=O)c5cc(Cl)c(N)cc5OC)CC4)ccc23)CC1 | 23 | 47
COc1cc(N)c(Cl)cc1C(=O)OCCN1CCC(C(=O)NCCOCCNC(=O)C2CCN(CCOC(=O)c3cc(Cl)c(N)cc3OC)CC2)CC1 | 0 | 19
COc1cc(N)c(Cl)cc1C(=O)OCCN1CCN(C(=O)CCCCCC(=O)N2CCN(CCOC(=O)c3cc(Cl)c(N)cc3OC)CC2)CC1 | – | 488
COc1cc(N)c(Cl)cc1C(=O)OCCN1CCC(NC(=O)CCCCCCCCCCNC(=O)C2CCN(CCOC(=O)c3cc(Cl)c(N)cc3OC)CC2)CC1 | 5 | 20
COc1cc(N)c(Cl)cc1C(=O)OCCN1CCC(NC(=O)CCCCCCCCCCC(=O)NC2CCN(Cc3ccccc3)CC2)CC1 | 35 | 14
COc1cc(N)c(Cl)cc1C(=O)OCCN1CCN(C(=O)CCCCCCCCCCC(=O)N2CCN(CCOC(=O)c3cc(Cl)c(N)cc3OC)CC2)CC1 | – | 200
COc1cc(N)c(Cl)cc1C(=O)OCCN1CCC(NC(=O)CCCNC(=O)C2CCN(CCOC(=O)c3cc(Cl)c(N)cc3OC)CC2)CC1 | 42 | 31
COc1cc(N)c(Cl)cc1C(=O)OCCN1CCC(CNC(=O)CCCC(=O)NCC2CCN(CCOC(=O)c3cc(Cl)c(N)cc3OC)CC2)CC1 | 20 | 13
COc1cc(N)c(Cl)cc1C(=O)OCCN1CCC(CNC(=O)CCCCCC(=O)NCC2CCN(CCOC(=O)c3cc(Cl)c(N)cc3OC)CC2)CC1 | 20 | 26
COc1cc(N)c(Cl)cc1C(=O)OCCN1CCC(C(=O)NCCCNC(=O)C2CCN(CCOC(=O)c3cc(Cl)c(N)cc3OC)CC2)CC1 | 13 | 13
COc1cc(N)c(Cl)cc1C(=O)OCCN1CCCCC1 | 45 | –
COc1cc(N)c(Cl)cc1C(=O)OCCN1CCC(NC(=O)CCCCCCCCCCN)CC1 | 50 | 13
COc1cc(N)c(Cl)cc1C(=O)OCCN1CCC(NC(=O)CCNC(=O)C2CCN(CCOC(=O)c3cc(Cl)c(N)cc3OC)CC2)CC1 | 10 | 24
COc1cc(N)c(Cl)cc1C(=O)OCCN1CCC(CCNC(=O)CCCC(=O)NCCC2CCN(CCOC(=O)c3cc(Cl)c(N)cc3OC)CC2)CC1 | 24 | –
COc1cc(N)c(Cl)cc1C(=O)OCCN1CCC(NC(=O)CCC(=O)NC2CCN(CCOC(=O)c3cc(Cl)c(N)cc3OC)CC2)CC1 | 47 | 21
COc1cc(N)c(Cl)cc1C(=O)OCCN1CCC(NC(=O)CCCCCCCCCCC(=O)NC2CCN(CCOC(=O)c3cc(Cl)c(N)cc3O)CC2)CC1 | 20 | 16
COc1cc(N)c(Cl)cc1C(=O)OCCN1CCC(NC(=O)CCCCCCCCCCN(CCCCCCCCCCC(=O)NC2CCN(CCOC(=O)c3cc(Cl)c(N)cc3OC)CC2)CC(=O)NCC2CCNCC2)CC1 | 10 | 50
COc1cc(N)c(Cl)cc1C(=O)OCCN1CCC(NC(=O)CCCCCCCCCCNc2nc(NCCCCCCCCCCC(=O)NC3CCN(CCOC(=O)c4cc(Cl)c(N)cc4OC)CC3)nc(NCc3ccccc3)n2)CC1 | 12 | 113
COc1cc(N)c(Cl)cc1C(=O)OCCN1CCC(C(=O)NCCNC(=O)C2CCN(CCOC(=O)c3cc(Cl)c(N)cc3OC)CC2)CC1 | 3 | 37

More lines, in order of falling Ki [2], values ahead:

cAMP [1] [%] | Ki [2] [nM] | SMILES
31 | 11 | COc1cc(N)c(Cl)cc1C(=O)OCCN1CCC(CCNC(=O)CCCCCC(=O)NCCC2CCN(CCOC(=O)c3cc(Cl)c(N)cc3OC)CC2)CC1
26 | 9 | COc1cc(N)c(Cl)cc1C(=O)OCCN1CCC(NC(=O)CCCCCC(=O)NC2CCN(CCOC(=O)c3cc(Cl)c(N)cc3OC)CC2)CC1
6 | 9 | COc1cc(N)c(Cl)cc1C(=O)OCCN1CCC(CCNC(=O)CCCCCCCCCCC(=O)NCCC2CCN(CCOC(=O)c3cc(Cl)c(N)cc3OC)CC2)CC1
8 | 8 | COc1cc(N)c(Cl)cc1C(=O)OCCN1CCC(C(=O)NCCCCCCCCCCNC(=O)C2CCN(CCOC(=O)c3cc(Cl)c(N)cc3OC)CC2)CC1
46 | 7 | COc1cc(N)c(Cl)cc1C(=O)OCCN1CCC(NC(=O)CCCCCNC(=O)C2CCN(CCOC(=O)c3cc(Cl)c(N)cc3OC)CC2)CC1
16 | 7 | COc1cc(N)c(Cl)cc1C(=O)OCCN1CCC(CNC(=O)CCC(=O)NCC2CCN(CCOC(=O)c3cc(Cl)c(N)cc3OC)CC2)CC1
0 | 6 | COc1cc(N)c(Cl)cc1C(=O)OCCN1CCC(C(=O)NCCCOCCOCCOCNC(=O)C2CCN(CCOC(=O)c3cc(Cl)c(N)cc3OC)CC2)CC1
16 | 5 | COc1cc(N)c(Cl)cc1C(=O)OCCN1CCC(C(=O)NCc2cccc(CNC(=O)C3CCN(CCOC(=O)c4cc(Cl)c(N)cc4OC)CC3)c2)CC1
32 | 5 | COc1cc(N)c(Cl)cc1C(=O)OCCN1CCC(NC(=O)CCCC(=O)NC2CCN(CCOC(=O)c3cc(Cl)c(N)cc3OC)CC2)CC1
5 | 5 | COc1cc(N)c(Cl)cc1C(=O)OCCN1CCC(C(=O)NCCCCCNC(=O)C2CCN(CCOC(=O)c3cc(Cl)c(N)cc3OC)CC2)CC1
15 | 5 | COc1cc(N)c(Cl)cc1C(=O)OCCN1CCC(CCNC(=O)CCC(=O)NCCC2CCN(CCOC(=O)c3cc(Cl)c(N)cc3OC)CC2)CC1
3 | 3 | COc1cc(N)c(Cl)cc1C(=O)OCCN1CCC(C(=O)NCCOCCOCCNC(=O)C2CCN(CCOC(=O)c3cc(Cl)c(N)cc3OC)CC2)CC1
